Compound activity: PubChem, several laboratories
MT stabilize HCS: microtubule stabilizers in HeLa cells; HeLa tubulin immunostaining HCS, 24 h; share of cells brighter than vehicle mean+2SD; % tubulin-high responders, % at 10 µM; actives 0.83% (n = 200,000);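 active means plate Z-score above 3 for both tubulin-high and condensed-nucleus cell shares, with cell loss under 80%, at 10 µM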;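 further: anti alpha tubulin signal scored within the nucleus-defined area of each cell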
Ba/F3 V617F tox: loss of viability in JAK2V617F-driven Ba/F3 cells. inhibition, % at 5.6 µM. AID 1446. Ba/F3 EpoR-JAK2V617F viability, ATP luminescence. actives 1.1% (n = 220,000);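 active means inhibition above the campaign mean plus 3 SD over all tested compounds, cut at about 24% in these data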;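 further: cytokine-independent growth of Ba/F3 cells driven by EpoR plus mutant JAK2; 0% = DMSO-treated cells and 100% = JAK inhibitor I control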
b-catenin transl: beta-catenin nuclear translocation modulation | nuclear translocation activity, % at 5 µM | AID 1665 | actives 0.3% (n = 190,000) | HeLa beta-catenin nuclear translocation, immunofluorescence imaging;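 active means nuclear translocation activity above 50% at 5 µM, with a well cell count of 50 or more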;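 further: per-cell ratio of nuclear to cytoplasmic median beta-catenin stain intensity; plate controls were DMSO negative control for no effect and GSK-3 inhibitor IX positive control for full effect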
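Test system: HeLa cells, endogenous beta-catenin; Compound: single 5 µM dose plus 0.02–20 µM confirmation series; Times: compound exposure 24 h at 37°C; Signal: fluorescence imaging of beta-catenin antibody stain plus DAPI; Read-out: % activation, nuclear-to-cytoplasmic median beta-catenin signal ratio per cell.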
IEC-6 cytotox: IEC-6 cytotoxicity, counter-screen for KLF5 inhibitors; luminescence viability; inhibition, % at 5 µM; actives 0.78% (n = 290,000); AID 1825; in the data active means inhibition above about 22%;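 further: 0% = plate median of test compound wells and 100% = cytotoxic reference compound wells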
APP 5UTR inh: APP translation inhibition | inhibition, % at 2 µM | AID 1285 | SH-SY5Y APP 5'UTR-luciferase reporter, luminescence | actives 0.82% (n = 190,000);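 active means inhibition above a set limit, derived from the sample mean plus 3 SD, cut at about 45% in these data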
BaF3 parental: reduces parental Ba/F3 cell viability, JAK2V617F counter-screen | inhibition, % at 5.6 µM | CellTiter-Glo ATP luminescence | actives 1.1% (n = 220,000);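 active means inhibition above a per-campaign cutoff, the mean inhibition of all tested compounds plus 3 SD, cut at about 27% in these data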;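 further: 0% = DMSO wells and 100% = JAK Inhibitor I control wells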
* hit, by the source's call; nt = not tested or not shown. A selection: hits, their analogues and other compounds. The true share with any hit is near 2.2%.

SMILES	MT stabilize HCS	Ba/F3 V617F tox	b-catenin transl	IEC-6 cytotox	APP 5UTR inh	BaF3 parental
CC1(C)CC(=O)C(C(C2=C(O)CC(C)(C)CC2=O)c2ccc([N+](=O)[O-])cc2)C(=O)C1 (centres undefined)	4	-1	-3	-8	6	3
O=C(COc1ccc(S(=O)(=O)N2CCOCC2)cc1)Nc1ccc(Cl)c(C(F)(F)F)c1	32*	3	2	-2	14	5
CCCCCCCCCCOC(=O)Cn1c(COc2ccccc2OC)[n+](C)c2ccccc21	nt	nt	nt	12	nt	nt
O=C(/C=C/c1ccco1)NC(=S)Nc1ccc(N2CCOCC2)c(Cl)c1	48*	-4	0	-1	6	5
O=C(Nc1ccccc1F)c1ccc2ncsc2c1	nt	nt	nt	3	nt	nt
Cc1cc(NC(=O)c2ccccc2Cl)c(C(C)C)cc1O	1	-5	-1	-12	3	6
COc1ccccc1NC(=S)N(Cc1ccco1)Cc1cc2cc(C)ccc2[nH]c1=O	33*	4	0	6	-4	8
[2H]c1c([2H])c([2H])c(-c2nc(N3CCCCCC3)sc2C(=O)c2ccccc2)c([2H])c1[2H]	3	4	-2	-4	-4	95*
CC1=C(C(=O)Nc2ccccc2F)C(c2ccsc2)C2=C(CC(C)(C)CC2=O)N1 (centres undefined)	15*	1	0	4	12	7
O=C(CSc1nnc(NC(=O)c2ccco2)s1)Nc1ccccc1Br	nt	nt	nt	1	nt	nt
O=C(/C(=C/c1ccc(Cl)cc1)c1nc2ccccc2[nH]1)c1ccccc1	47*	-3	0	-11	-84	-2
COC(=O)CN(C#N)c1nc(NC(C)C)nc(OC)n1	3	41*	-2	-9	6	32*
CCCOc1ccc(-c2nc(-c3ccc(N)cc3)cs2)cc1	nt	-2	2	-1	nt	7
CCOc1ccccc1NC(=O)CC1Nc2cc(C)c(C)cc2NC1=O (centres undefined)	23*	0	nt	3	6	6
COc1ccc(COc2cc(-c3cccc(OC)c3)nc3ccc(NC(=O)c4ccc(OC)cc4)cc23)cc1	27	78*	nt	19	56*	53*
Cc1cccc(-n2ncc3c(NCc4ccccc4)ncnc32)c1	6	4	-1	6	-48	15
CCOc1cc(NC(=O)c2ccco2)c(OCC)cc1NC(=O)c1ccco1	nt	nt	nt	-7	nt	nt
CC(C)(C)NC(=O)CSc1nnc(NC(=O)c2ccccc2Cl)s1	5	-4	-1	7	46*	0
Cc1ccc(N=C2NC(=O)/C(=C\c3ccc(C)s3)S2)cc1	6.3*	-3	2	2	-18	8
CCN(CC)S(=O)(=O)c1ccc(Cl)c(NC(=O)COC(=O)c2ccc(O)cc2)c1	3	-1	0	0	10	-2
CC1=CC(=O)C=C(C)C1=NOS(=O)(=O)c1ccccc1	3	76*	-6	7	80*	48*
Cc1ccc(CNS(=O)(=O)c2ccc(-c3cnc(C4CC4)o3)cc2)cc1	nt	nt	nt	-5	nt	nt
COc1ccc(-n2c(-c3ccccc3)c[n+]3c2CCC3)cc1	nt	75*	2	2	nt	63*
COc1cc2c(cc1OC)CN(C(=O)c1cccc([N+](=O)[O-])c1)CC2	nt	-3	-2	-7	nt	-3
COc1cc(/C=C2/NC(=O)N(c3cccc(Cl)c3)C2=O)ccc1O	3	100*	7	21	55*	76*
SMILES	MT stabilize HCS	Ba/F3 V617F tox	b-catenin transl	IEC-6 cytotox	APP 5UTR inh	BaF3 parental
O=C1CSC(c2nn(-c3ccccc3)cc2-c2cc3ccccc3oc2=O)N1Cc1ccco1 (centres undefined)	8	2	4	1	0	2
Cc1nc(CCNS(=O)(=O)c2cccnc2)cs1	nt	3	0	2	nt	-1
COC(=O)c1ccccc1NC(=O)[C@@H]1CCC(=O)N1C1OC(=O)c2c1ccc(OC)c2OC (some centres undefined)	nt	nt	nt	0	nt	nt
CCCOc1cccc(-c2cc(C(=O)NNC(=S)NCC)c3ccccc3n2)c1	2	2	0	3	53*	3
O=C(Nc1ccncc1)c1cccc2ccccc12	nt	1	1	1	nt	-2
Cc1ccccc1OCC(=O)OCC(=O)NCC1CCCO1 (centres undefined)	7	-1	-1	-12	35	4
Nc1cc2c3c(cccc3c1)C(=O)N(CCN1CCCC1)C2=O	nt	97*	-1	62*	nt	83*
